According to article PMC3696402 (Neuropharmacology, 2013):

Legend:
[1] = tested on: histamine H1 GPCRs; settings: previous studies; ref Bucholtz et al., 2009; cited from earlier work
[2] = tested on: C57Bl/6J male mice; assay: Locomotor activity; type: in vivo
[3] = tested on: C57Bl/6J male mice; assay: DOI-elicited head-twitch response; type: in vivo; settings: for Number of head-twitches: 10-min session; for DOI-elicited HTR (responses) after pretreatment: 30 mg/kg i.p. pretreatment before 1 mg/kg (−)-DOI; for DOI-elicited HTRs after oral administration: 30 mg/kg oral (gavage) 20 min before (−)-DOI 1.0 mg/kg; for ED50 value (±95% CL), 50% attenuation of the DOI-elicited response: i.p. pretreatment before 1 mg/kg (−)-DOI
In short: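 Male C57Bl/6J mice (Jackson, pair-housed, ~8 weeks old on arrival, ≥1 week acclimation), tested mid-light phase after 30 min room habituation. Test compound or saline (sterile saline, 0.01 ml/g) given i.p. 10 min, or orally by gavage 20 min, before (−)-DOI (0.1–1.0 mg/kg) or saline. Ten min after DOI, head twitches counted over 10 min by a blind observer. ED50 reported with 95% CL.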

[4] = target: T1, 5HT2B receptors (Homo sapiens, UniProt P41595); assay: Radioreceptor competition binding, [3H]-mesulergine, HEK membranes; settings: read-out: 5HT2B Ki ± SEM; [3H]-mesulergine 1.95 nM, 1.0 h at 37°C
T1 sequence (P41595 whole entry): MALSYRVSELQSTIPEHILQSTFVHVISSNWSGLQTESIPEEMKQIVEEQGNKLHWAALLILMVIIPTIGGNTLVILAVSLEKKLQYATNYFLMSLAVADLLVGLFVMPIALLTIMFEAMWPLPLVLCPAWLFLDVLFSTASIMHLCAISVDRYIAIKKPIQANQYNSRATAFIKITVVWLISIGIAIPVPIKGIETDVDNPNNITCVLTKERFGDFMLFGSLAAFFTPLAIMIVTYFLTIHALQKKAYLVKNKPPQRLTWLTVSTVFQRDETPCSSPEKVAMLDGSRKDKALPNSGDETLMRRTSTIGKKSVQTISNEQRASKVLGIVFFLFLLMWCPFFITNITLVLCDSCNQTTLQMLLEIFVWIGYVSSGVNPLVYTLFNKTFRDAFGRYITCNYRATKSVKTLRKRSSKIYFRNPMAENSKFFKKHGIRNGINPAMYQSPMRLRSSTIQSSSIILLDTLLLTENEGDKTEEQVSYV
In short: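 Membranes came from HEK-293 cells transfected with 24 μg human 5HT2B cDNA (Lipofectamine 2000, 24–48 h) and collected in 50 mM Tris, 10 mM MgCl2, 0.1 mM EDTA. […] Nonspecific binding: 10 μM mianserin. Filtered on GF/B, washed five times with Tris-HCl, scintillation counted. Triplicates, ≥3 experiments.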

[5] = target: adenosine, adrenergic, benzodiazepine, cholinergic, dopamine, GABAA, histamine H2, H3, H4, NMDA/PCP, opiate, and serotonin 5-HT1A, 5-HT1B, receptors; assay: Preliminary off-target binding studies; settings: read-out: Ki (off-target receptors), comparatively low (Ki > 0.5 μM) or very low (Ki > 1 μM) affinity, initial results, PDSP 2012
[6] = target: T2, 5HT2C receptors (Homo sapiens, UniProt P28335); assay: PLC activation and [3H]-IP formation in HEK cells; type: cell-based; settings: for EC50: read-out: 5HT2C EC50±SEM, [3H]-IP formation, 30 min incubation
T2 sequence (P28335 33-458): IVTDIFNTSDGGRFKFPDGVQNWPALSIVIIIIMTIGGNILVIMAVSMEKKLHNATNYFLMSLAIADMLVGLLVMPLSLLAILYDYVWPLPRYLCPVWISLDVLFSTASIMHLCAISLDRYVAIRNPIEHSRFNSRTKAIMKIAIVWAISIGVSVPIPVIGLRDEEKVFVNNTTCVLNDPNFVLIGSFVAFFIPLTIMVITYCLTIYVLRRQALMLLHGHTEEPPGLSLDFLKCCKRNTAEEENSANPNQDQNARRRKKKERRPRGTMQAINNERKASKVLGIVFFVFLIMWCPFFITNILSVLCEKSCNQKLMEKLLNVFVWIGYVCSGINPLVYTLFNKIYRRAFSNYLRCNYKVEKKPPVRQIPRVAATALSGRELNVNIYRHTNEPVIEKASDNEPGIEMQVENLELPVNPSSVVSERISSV

[7] = target: T2, 5HT2C receptors; assay: Radioreceptor competition binding, [3H]-mesulergine, HEK membranes; settings: read-out: 5HT2C Ki ± SEM; [3H]-mesulergine 1.4 nM, 1.0 h at 37°C
In short: (§1)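 HEK-293 cells transiently transfected (Lipofectamine 2000, 24–48 h) with human receptor cDNA (5HT2C: unedited INI isoform). Membranes in 50 mM Tris, 10 mM MgCl2, 0.1 mM EDTA; 3–5 μg protein per well. Nonspecific binding defined with 10 μM mianserin. Separated by GF/B filtration with five 50 mM Tris-HCl washes, then scintillation counting. Triplicates, at least 3 experiments; IC50 converted to Ki by Cheng–Prusoff.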

[8] = target: T3, 5HT2A receptors (Homo sapiens, UniProt P28223); assay: Radioreceptor competition binding, [3H]-ketanserin, HEK membranes; settings: read-out: 5HT2A Ki ± SEM; [3H]-ketanserin 2.0 nM, 1.0 h at 37°C
T3 sequence (P28223 whole entry): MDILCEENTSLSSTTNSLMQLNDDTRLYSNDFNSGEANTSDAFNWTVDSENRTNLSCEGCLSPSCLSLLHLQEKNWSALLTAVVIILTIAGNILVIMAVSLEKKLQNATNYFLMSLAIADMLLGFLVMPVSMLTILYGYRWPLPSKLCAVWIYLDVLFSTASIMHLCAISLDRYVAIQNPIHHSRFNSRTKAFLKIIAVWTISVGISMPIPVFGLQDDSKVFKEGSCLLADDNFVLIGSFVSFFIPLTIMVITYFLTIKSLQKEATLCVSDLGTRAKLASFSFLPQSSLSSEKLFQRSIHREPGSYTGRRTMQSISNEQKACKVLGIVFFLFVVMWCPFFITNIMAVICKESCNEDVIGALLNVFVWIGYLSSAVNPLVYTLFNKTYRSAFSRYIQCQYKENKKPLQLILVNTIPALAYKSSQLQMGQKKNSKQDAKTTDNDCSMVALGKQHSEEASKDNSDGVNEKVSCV
In short: as §1

[9] = target: T3, 5HT2A receptors; assay: PLC activation and [3H]-IP formation in HEK cells; type: cell-based; settings: for 5HT2A Function (activation of PLC/IP formation): at 10 μM
[10] = tested on: C57Bl/6J male mice; assay: Palatable meal eating; type: in vivo; settings: for Eating (pellets consumed) as % of baseline levels: 24 mg/kg i.p. 15 min before 30-min access to Crunchies; for ED50 value (±95% CL), 50% attenuation of consumption: i.p. 15 min before 30-min access to Crunchies
In short: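 Singly housed male C57Bl/6J mice (Harlan) with chow and water ad lib. In home cages, 10 sweet pellets (~190 mg, 3.5 kcal/g) were offered five days/week, with access tapered to 30 min/day. After ~2 weeks of stable intake, test compound was given i.p. (2 ml/kg, sterile saline) 15 min before access. Pellets eaten were counted. ED50 reported with 95% CL.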

[11] = target: T1, 5HT2B receptors; assay: PLC activation and [3H]-IP formation in HEK cells; type: cell-based; settings: at 10 μM
[12] = 3 mg/kg i.p. with DOI (1 mg/kg)
[13] = 10 mg/kg i.p. with DOI (1 mg/kg)
[14] = 10 mg/kg i.p. with saline (no DOI)
[15] = 30 mg/kg i.p. with DOI (1 mg/kg)
[16] = 30 mg/kg i.p. with saline (no DOI)
[17] = 30 mg/kg oral pretreatment before 1.0 mg/kg DOI

Row | SMILES | Affinity at histamine H1 GPCRs [1] | Ki [4] [nM] | Distance travelled (mean ± s.e.m.) [2, 12] [cm] | Distance travelled (mean ± s.e.m.) [2, 13] [cm] | Distance travelled (mean ± s.e.m.) [2, 14] [cm] | Distance travelled (mean ± s.e.m.) [2, 15] [cm] | Distance travelled (mean ± s.e.m.) [2, 16] [cm] | Distance travelled (mean ± s.e.m.) [2, 17] [cm] | Ki [5] [nM] | Function at the 5HT2C receptor (efficacy compared to 5HT) [6] | EC50 [6] [nM] | Ki [7] [nM] | DOI-elicited HTR (responses) after pretreatment [3] | DOI-elicited HTRs after oral administration [3] | ED50 value (±95% CL), 50% attenuation of the DOI-elicited response [3] | Ki [8] [nM] | 5HT2A Function (activation of PLC/IP formation) [9] | Eating (pellets consumed) as % of baseline levels [10] [%] | ED50 value (±95% CL), 50% attenuation of consumption [10] | 5HT2B Function (activation of PLC/IP formation) [11] | also measured
1 | CN(C)[C@@H]1Cc2ccccc2[C@@H](c2ccccc2)C1 (relative stereo) [(−)-trans-PAT, (−)-(2S, 4R)-trans-4-phenyl-N,N-dimethyl-2-aminotetralin, reference compound] | high affinity |  |  |  |  |  |  |  |  |  |  |  |  |  |  |  |  |  |  |  | 
2 | COc1cc(CC(C)N)c(OC)cc1I.Cl (single isomer, unassigned; (-)) [(−)-DOI, (−)-2,5-dimethoxy-4-iodoamphetamine hydrochloride, reference compound] |  |  |  |  |  |  |  |  |  |  |  |  |  |  |  |  |  |  |  |  | Distance travelled (mean ± s.e.m.) ([2]; saline pretreatment, (−)-DOI 0.1 mg/kg): 2829 ± 481 cm; Distance travelled (mean ± s.e.m.) ([2]; saline pretreatment, (−)-DOI 0.3 mg/kg): 2804 ± 353 cm; Distance travelled (mean ± s.e.m.) ([2]; saline pretreatment, (−)-DOI 1.0 mg/kg): 3626 ± 392 cm; Number of head-twitches ([3]; 0.1 mg/kg (−)-DOI preceded by a saline injection): 6; Number of head-twitches ([3]; 0.3 mg/kg (−)-DOI preceded by a saline injection): 22; Number of head-twitches ([3]; 1.0 mg/kg (−)-DOI preceded by a saline injection): 45; Number of HTRs ([3]; (−)-DOI 1.0 mg/kg following oral saline administration): 37.5
3 | CN(C)[C@H]1Cc2ccccc2[C@H](c2ccc(Cl)cc2)C1 (stereo in doubt) [(+)-p-Cl-PAT, (+)-(2R, 4S)-trans-4-(4′-chlorophenyl)-N,N-dimethyl-2-aminotetralin] |  | 80 ± 10 | 3523 ± 518 | 2557 ± 99 | 2142 ± 124 | 1329 ± 434 | 870 ± 502 | 1586 ± 398 | > 500 | partial agonists | 140 ± 20 | 45 ± 7 | 3.3 | 8.5 | 8.2 (5.4–12.4) mg/kg | 42 ± 6 | No Activation | 15.9 | 14.8 (11.8–18.7) mg/kg | No Activation ^1 | Distance travelled (mean ± s.e.m.) ([2]; 3 mg/kg i.p. with saline (no DOI)): 2216 ± 98 cm; Potency at 5HT2C relative to (−)-p-Cl-PAT ([6]; ratio of EC50 values): about 12 times; pA2 (competitive antagonism of 5HT activation of 5HT2A-mediated [3H]-IP formation) ([9]; Schild analysis versus 5HT): 6.21 ± 0.55
4 | CN(C)[C@H]1Cc2ccccc2[C@H](c2ccc(Cl)cc2)C1 (stereo in doubt) [(±) p-Cl-PAT, racemic trans-4-(4′-chlorophenyl)-N,N-dimethyl-2-aminotetralin] | high affinity |  |  |  |  |  |  | 1662 ± 468 |  |  |  |  |  | 13.25 |  |  |  |  |  |  | 
5 | CN(C)[C@@H]1Cc2ccccc2[C@@H](c2ccc(Cl)cc2)C1 (stereo in doubt) [(−)-p-Cl-PAT, (−)-(2S, 4R)-trans-4-(4′-chlorophenyl)-N,N-dimethyl-2-aminotetralin] |  | 300 ± 30 | 3386 ± 150 | 3064 ± 309 | 3097 ± 937 | 1889 ± 191 | 1994 ± 165 | 1944 ± 654 | > 500 | partial agonists | 1650 ± 149 | 130 ± 16 | 13 | 18.25 | 20.1 (14.0–28.8) mg/kg | 240 ± 32 | No Activation ^1 | 36.4 | 21.3 (18.5–24.4) mg/kg | No Activation ^1 | 
